RGS4 pot: RGS4 potentiators or activators, primary screen, cell-based, HEK293 M3R inducible RGS4, calcium flux. carbachol calcium flux Fluo4; active compounds read low. B-score at 10 µM. actives 0.92% (n = 310,000). AID 463111, 2010;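 active means B-score of the integrated calcium signal more than 4 SD below the library mean, with starting fluorescence not abnormally high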;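 further: negative B-score means reduced calcium response which marks RGS4 activation or potentiation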
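Detection: kinetic calcium fluorescence imaging with Fluo4-AM dye, 2 µM / Material: HEK293 cells with stable M3R and inducible RGS4 / Schedule: recording 10 s baseline at 1 Hz, 100 s post-agonist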
MrgX1 allo act: positive allosteric modulators of MrgX1, primary screen, HEK293 cells, Fluo-4 calcium flux | Mas-related G-protein coupled receptor member X1 (Homo sapiens), Q96LB2 | FDSS; active compounds read high | B-score at 10 µM | actives 0.63% (n = 310,000) | AID 588675, 2011;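 active means plate-corrected calcium response at least 3 library SD above typical, normal starting fluorescence, not activating the receptor alone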;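 further: compound read alongside a low EC10 to EC30 dose of BAM8-22 agonist; peak minus trough fluorescence over baseline measured at the second addition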
Target sequence (Q96LB2 whole entry, looked up): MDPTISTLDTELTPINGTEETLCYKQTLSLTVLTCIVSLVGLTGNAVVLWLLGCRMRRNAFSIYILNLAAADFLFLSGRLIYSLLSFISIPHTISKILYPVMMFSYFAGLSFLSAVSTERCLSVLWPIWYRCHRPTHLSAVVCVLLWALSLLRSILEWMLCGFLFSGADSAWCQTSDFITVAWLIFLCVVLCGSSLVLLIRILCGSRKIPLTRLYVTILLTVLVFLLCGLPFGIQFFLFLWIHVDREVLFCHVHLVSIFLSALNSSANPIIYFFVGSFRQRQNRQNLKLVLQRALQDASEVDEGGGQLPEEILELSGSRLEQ
MrgX1 antagonist: antagonists of human MrgX1 receptor, primary screen, HEK293 cells, Fluo-4 calcium flux; Mas-related G-protein coupled receptor member X1 (Homo sapiens), Q96LB2; BAM8-22 antagonism; active compounds read low; B-score at 10 µM; actives 1.3% (n = 310,000); AID 588676, 2011;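 active means calcium-response B-score plate-corrected more than 3 library SD below zero, starting fluorescence within 5 deviations, no agonist response on first addition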;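 further: peak minus trough fluorescence over baseline after final BAM8-22 challenge near maximal dose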
RGS4 inh: RGS4 inhibitors, primary screen, cell-based, HEK293 M3R inducible RGS4, calcium flux; actives 0.45% (n = 310,000); Fluo-4 calcium flux; active compounds read high; triggered by carbachol at its EC20; Regulator of G-protein signaling 4 (Homo sapiens), P49798; B-score at 10 µM; AID 463165, 2010;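 active means B-score, a plate-corrected calcium signal, over three deviations above library mean, with baseline fluorescence within five deviations of library mean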;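 further: RGS4 expression induced by doxycycline in cells with stable M3 receptor; B-score is computed from the integrated fluorescence ratio over baseline after carbachol; higher B-score means a larger calcium signal and so more RGS4 inhibition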
Target sequence (P49798 whole entry, looked up): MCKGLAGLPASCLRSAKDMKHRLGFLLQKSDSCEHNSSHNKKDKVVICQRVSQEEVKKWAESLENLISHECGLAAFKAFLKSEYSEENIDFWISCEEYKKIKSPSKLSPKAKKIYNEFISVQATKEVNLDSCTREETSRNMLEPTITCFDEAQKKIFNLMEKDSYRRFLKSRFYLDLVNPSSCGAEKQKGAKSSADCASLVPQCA
MrgX1 ag: agonists of human MrgX1 receptor, primary screen, HEK293 cells, Fluo-4 calcium flux | Mas-related G-protein coupled receptor member X1 (Homo sapiens), Q96LB2 | Fluo-4 calcium fluorescence, agonist mode; active compounds read high | B-score at 10 µM | actives 0.44% (n = 310,000);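 active means calcium response B-score plate-corrected fluorescence ratio at least 3 library SD, with starting fluorescence B-score inside 5 SD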
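Material: MrgX1-expressing HEK293 cells; input: 15,000 cells per well; doses: test compound given as first of three sequential additions; schedule: overnight plating before 1 h dye loading; technique: Fluo-4 NW calcium-flux fluorescence, kinetic read; evaluation: baseline-normalised fluorescence change ratio, B-scored; control set: plate-wise positive and negative controls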
RGS4 block valid: enhanced carbachol calcium response, M3R/RGS4 cells, RGS4 inhibitor project, cell-based, validation screen, HEK293 M3R/RGS4, calcium flux; shares compounds with RGS4 inh; carbachol calcium Fluo-4 fluorescence; carbachol added at its EC20; 0 = buffer wells, 100 = carbachol control; calcium response, % at 10 µM; actives 65% (n = 1,700);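 active means duplicate-averaged calcium response above the buffer-only control mean plus 5 SD of those controls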;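 further: integrated fluorescence ratio F max minus min over baseline F0; higher response in RGS4-induced cells means RGS4 inhibition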
M3R Ca ctr: carbachol calcium response in non-induced M3R cells, confirmation, counter-screen for RGS4 inhibitor project, cell-based, HEK293 M3R; shares compounds with RGS4 inh; carbachol calcium Fluo-4; submaximal (EC20) carbachol stimulus; buffer wells 0%, carbachol control wells 100%; activity (percent), % at 10 µM; actives 20% (n = 1,900); AID 493000, 2010; call rule not given here;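 further: RGS4 induction absent so cells express M3R without RGS4; higher means more calcium signal and flags a non-specific hit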
M3R basal Ca ctr: second counter-screen for RGS4 inhibitors: non-induced cells without carbachol | shares compounds with RGS4 inh | HEK293 M3R/RGS4 non-induced, Fluo-4 calcium, no carbachol; normalised: buffer wells 0%, carbachol wells 100% | calcium response (agonist-mode artifact), % at 10 µM | actives 22% (n = 1,900) | AID 493001;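 active means duplicate-averaged calcium rise in uninduced cells above buffer wells' mean plus 5 SD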
Each line names hits and unclear results; the compound was inactive in the other large screens (follow-up assays come after a bar, where shown). This is a sample that favours compounds with a hit; in the whole collection about 3.5% have one here.

O=C(CSc1ccc(-c2cccnc2)nn1)Nc1ccccc1C(F)(F)F	none
N#C/C(=C/c1ccc([N+](=O)[O-])cc1)C(N)=O	RGS4 inh 6.4 | RGS4 block valid 36% | M3R Ca ctr 36% | M3R basal Ca ctr 15%
O=C1Nc2ccccc2/C1=N/N=C/c1cccc(O)c1	RGS4 inh 8.9 | RGS4 block valid 20% | M3R Ca ctr 47% | M3R basal Ca ctr inactive
COc1ccc2[nH]c(=O)c(C(c3nnnn3C(C)(C)C)N(Cc3ccco3)CC3CCCO3)cc2c1 (stereo not given)	none | M3R Ca ctr inactive | M3R basal Ca ctr 7.0%
O=C(NNC(=S)Nc1ccc(Cl)cc1Cl)c1ccc(N2CCOCC2)c([N+](=O)[O-])c1	RGS4 inh 5.2 | RGS4 block valid 9.5% | M3R Ca ctr 33.5% | M3R basal Ca ctr inactive
Cc1cc(C2=NNC(=NC3CC3)SC2)c(C)n1Cc1ccco1	none (no result: RGS4 pot, RGS4 inh)
COc1ccccc1/C=C/C=N/n1c(-c2ccccn2)n[nH]c1=S	none
Nc1nc(Cl)nc2c1ncn2[C@@H]1O[C@H](CO)[C@@H](O)[C@H]1O	RGS4 inh 9.8 | RGS4 block valid 47% | M3R Ca ctr 78% | M3R basal Ca ctr inactive
COc1ccc(/C=C/C(=O)c2ccc([N+](=O)[O-])o2)cc1	RGS4 inh 11 | RGS4 block valid 25% | M3R Ca ctr 32% | M3R basal Ca ctr inactive
CCN1C(=O)/C(=C\c2ccncc2)SC1=Nc1ccc(C)c(C)c1	RGS4 inh 8.2 | RGS4 block valid 30% | M3R Ca ctr inactive | M3R basal Ca ctr inactive
COc1ccc(-c2sc3ccccc3c2C#CCCO)cc1	RGS4 inh 4.87 | RGS4 block valid 9.0% | M3R Ca ctr inactive | M3R basal Ca ctr inactive
CCc1ccccc1NC(=S)N(CCCN(C)C)Cc1cc2cc3c(cc2[nH]c1=O)OCO3	none
C=CCN=Cc1c(C)[nH]n(-c2ccccc2)c1=O	none
O=C1/C(=C/c2cccnc2)CC/C1=C\c1cccnc1	RGS4 inh 6.9 | RGS4 block valid 20% | M3R Ca ctr inactive | M3R basal Ca ctr inactive
Cc1[nH]n(-c2ccc(Br)cc2)c(=O)c1C=Nc1ccc(S(=O)(=O)Nc2nccs2)cc1	RGS4 inh 18 | RGS4 block valid 9.5% | M3R Ca ctr inactive | M3R basal Ca ctr inactive
COc1ccc(C(C[N+](=O)[O-])c2c(-c3ccccc3)cc3ccccn23)cc1OC (stereo not given)	RGS4 inh 13, MrgX1 ag 55 | RGS4 block valid 12% | M3R Ca ctr inactive | M3R basal Ca ctr inactive
CCOC(=O)C1=C(C)NC(=O)NC1c1ccc(-c2ccc(Cl)cc2)o1 (stereo not given)	none
CCC1CCCCN1CCCn1c(=S)[nH]c2ccccc2c1=O (stereo not given)	RGS4 inh 6.87 | RGS4 block valid 19.0% | M3R Ca ctr inactive | M3R basal Ca ctr inactive
NS(=O)(=O)c1ccc(CCNC(=O)c2ccccc2F)cc1	none
O=C(CCN1CCOCC1)c1ccc(Br)cc1	RGS4 inh 8.4 | RGS4 block valid 29% | M3R Ca ctr inactive | M3R basal Ca ctr 16%
COc1cnc(-c2ccccn2)nc1Oc1ccc(Cl)c2ccccc12	RGS4 inh 10 | RGS4 block valid 16% | M3R Ca ctr inactive | M3R basal Ca ctr inactive
CC1=C(C(=O)OC(C)C)C(c2cn(-c3ccccc3)nc2-c2cccs2)NC(=O)N1 (stereo not given)	none
OCC[C@H]1C[C@@H](O)[C@H](O)[C@@]2(Cc3ccccc3CO2)O1	none (no result: RGS4 pot, RGS4 inh)
O=C(COC(=O)/C=C/c1cccs1)Nc1nc(-c2ccccc2)cs1	RGS4 inh 14.8 | RGS4 block valid 50.5% | M3R Ca ctr 53.0% | M3R basal Ca ctr inactive
COc1cc(C(=O)NNC(=S)NC(=O)/C=C/c2ccccc2)cc(OC)c1OC	none
Cc1ccc(C(c2sc3nc(C)nn3c2O)N2CCN(CCO)CC2)cc1 (stereo not given)	none
CCOC(=O)c1[nH]c(C)c(C(=O)/C=C/c2ccc(C(=O)O)cc2)c1C	none
COC(=O)/C=C/C(=O)Nc1cccc(C(F)(F)F)c1	RGS4 inh 6.7 | RGS4 block valid 13% | M3R Ca ctr 44% | M3R basal Ca ctr inactive
O=C1c2ccccc2NC(c2cccc(O)c2)N1Cc1ccco1 (stereo not given)	none
COc1cccc(C2CC(c3c(-c4ccccc4)c4cc(Cl)ccc4[nH]c3=O)=NN2S(C)(=O)=O)c1OC (stereo not given)	RGS4 inh 5.2 | RGS4 block valid 9.0% | M3R Ca ctr inactive | M3R basal Ca ctr 80%
COc1ccc(C(C[N+](=O)[O-])c2c(-c3ccccc3)cc3ccccn23)cc1 (stereo not given)	RGS4 inh 15 | RGS4 block valid 12% | M3R Ca ctr inactive | M3R basal Ca ctr inactive
O=C(COC(=O)CCC1CCCC1)Nc1cccc(S(=O)(=O)N2CCOCC2)c1	none
Cc1ccc2cc(/C=C/C(=O)c3ccco3)c(Cl)nc2c1	RGS4 inh 6 | RGS4 block valid inactive | M3R Ca ctr 39% | M3R basal Ca ctr inactive
CCN(CC(=O)NC(C)C)Cc1nc2c(Br)cc(Br)cc2c(=O)[nH]1	RGS4 inh 5 | RGS4 block valid 25% | M3R Ca ctr inactive | M3R basal Ca ctr 12%
COC(=O)N/N=C/c1cccc(OCCSc2ccc(Cl)cc2)c1	none
O=C(c1ccc(NC(=S)NCc2ccco2)cc1)N1CCOCC1	none
O=C1/C(=C\c2ccccn2)SC(=S)N1c1ccc(S(=O)(=O)Nc2nccs2)cc1	RGS4 inh 5.88 | RGS4 block valid 20.5% | M3R Ca ctr inactive | M3R basal Ca ctr inactive
O=C(CSc1nnc(COc2ccc(Cl)cc2)o1)NC1CCCCC1	none
CCCCOc1ccc(Br)cc1CSC(=N)N	none (no result: MrgX1 allo act, MrgX1 antagonist, MrgX1 ag)
CC(C)OP(=O)(c1ccc(N(C)C)cc1)C(O)c1ccc(N(C)C)cc1 (stereo not given)	none
Oc1ccc(N=Nc2ccccc2)o1	RGS4 inh 4.9 | RGS4 block valid 7.5% | M3R Ca ctr inactive | M3R basal Ca ctr inactive
CCC(=O)c1c[nH]c(C(=O)NCCCn2ccnc2)c1	none
